In data set [1] the test system is Leishmania major. In words: Antiparasitic activity against Leishmania major promastigotes assessed as parasite killing at 750 nM. In kind it is functional.
In data set [2] the test system is Leishmania major. In words: Antiparasitic activity against Leishmania major amastigotes in macrophage assessed as parasite killing at 3 to 30 uM. In kind it is functional.
Another data set deals with Leishmania infantum. In words: Antiparasitic activity against Leishmania infantum promastigotes assessed as parasite killing at 1.4 to 382.9 uM. The format is functional.
Data set [3] is described as follows: Growth inhibition of human U937 cells at 3 mM. In kind it is cell-based, U-937.
The subject of data set [4] is Trypanosoma cruzi. The data set can be described thus: Growth inhibition of Trypanosoma cruzi epimastigotes after 72 hrs by Alamar blue assay. The format is functional, organism-based. (In general: The colour change of resazurin is a common sign of viable cells or microbes.)
For data set [5], the system named is Trypanosoma brucei rhodesiense. The data set can be described thus: Growth inhibition of Trypanosoma brucei rhodesiense trypomastigotes after 72 hrs by Alamar blue assay. The format is functional, organism-based.
Data set [6] relates to Leishmania donovani. In words: Growth inhibition of Leishmania donovani promastigotes after 72 hrs by Alamar blue assay. The format is functional, organism-based. The method, boiled down:
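Parasites exposed to drug for 72 h; growth read as optical density at 600 nm against drug-free control cultures. Six drug concentrations per run, 2–5 independent runs; mean inhibition plotted against concentration, IC50 and IC90 by linear regression, reported in micromolar with standard errors of the means.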

Data set [7] has as its system Trypanosoma cruzi. The data set can be described thus: Inhibition of ATPase in Trypanosoma cruzi at 1 uM in presence of calcium. More on the design: scale not given: the % may be the effect or the level left. Put shortly:
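T. cruzi membranes were isolated by a protocol adapted from Leishmania. It was started with 2 mM ATP, and released inorganic phosphate was measured colorimetrically.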

The test system of data set [8] is Leishmania donovani. The data set can be described thus: Antiparasitic activity against Leishmania donovani in hamster assessed as reduction of spleen parasite burden at 25 mg/kg, po. In kind it is functional. More on the design: scale not given: the % may be the effect or the level left.
For data set [9], the system named is Leishmania donovani. In words: Antiparasitic activity against Leishmania donovani in hamster assessed as reduction of spleen parasite burden at 50 mg/kg, po. In kind it is functional. More on the design: scale not given: the % may be the effect or the level left.
In data set [10] the test system is Leishmania donovani. The data set can be described thus: Antiparasitic activity against Leishmania donovani in hamster assessed as reduction of liver parasite burden at 25 mg/kg, po. In kind it is functional. More on the design: scale not given: the % may be the effect or the level left.
Data set [11] concerns Leishmania donovani. The data set can be described thus: Antiparasitic activity against Leishmania donovani in hamster assessed as reduction of liver parasite burden at 50 mg/kg, po. More on the design: scale not given: the % may be the effect or the level left. The format is functional.

These results are taken from ChEMBL document CHEMBL1145491, “Artemisinins inhibit Trypanosoma cruzi and Trypanosoma brucei rhodesiense in vitro growth” (Antimicrob Agents Chemother, 2007).

The term inhibition denotes the change of the read-out against control, counted positive when it falls. In general, IC50 refers to the midpoint of a concentration-inhibition curve. Usually IC90 stands for the concentration at which the effect reaches the 90% level.

`C[C@@H]1CC[C@H]2[C@@H](C)C(=O)O[C@@H]3O[C@@]4(C)CC[C@@H]1[C@]32OO4` [ARTEMISININ]: the Activity came to 50% in the data set with Leishmania major [1], 50% with Leishmania major [2], 50% in the data set with Leishmania infantum and 24.9% in the data set with Trypanosoma cruzi [7]. Further, the inhibition at 3000 µM in data set [3] was < 5%. Also, the 50% inhibitory concentration (IC50) in the data set on Trypanosoma cruzi [4] amounted to 13.4 µM; in data set [5] it was 20.4 µM; in the data set with Leishmania donovani [6], 30.8 µM. Further, the IC90 with Trypanosoma cruzi [4] was 46.5 µM; in [5], 49.1 µM.
On to `C[C@H]1[C@@H](O)O[C@@H]2O[C@@]3(C)CC[C@H]4[C@H](C)CC[C@@H]1[C@@]24OO3` [ARTENIMOL], for which the Activity in the data set on Leishmania donovani [8], in the data set on Leishmania donovani [9], in the data set on Leishmania donovani [10] and in the data set on Leishmania donovani [11] was 75% each time. Besides, the half-maximal inhibitory concentration (IC50) in the data set on Trypanosoma cruzi [4] amounted to 12.8 µM; in data set [5], 24.6 µM. Moreover, the concentration for an effect of 90% (IC90) with Trypanosoma cruzi [4] was determined as 49.2 µM; in [5] it was 49.6 µM.
For `N=C(N)c1ccc(OCCCCCOc2ccc(C(=N)N)cc2)cc1` [PENTAMIDINE], the half-maximal inhibitory concentration (IC50) in the data set on Trypanosoma cruzi [4] came to 1.1 µM; in [5], 1.2 µM; with Leishmania donovani [6], 1 µM. The IC90 in the data set on Trypanosoma cruzi [4] was 4.4 µM; in [5] it was 3.7 µM.
For the compound `C[C@H]1[C@H](N2CCS(=O)(=O)CC2)O[C@@H]2O[C@@]3(C)CC[C@H]4[C@H](C)CC[C@@H]1[C@@]24OO3` [ARTEMIFONE], the half-inhibitory concentration (IC50) with Trypanosoma cruzi [4] stood at 23.3 µM; in data set [5], 22.5 µM; in the data set on Leishmania donovani [6], 12.9 µM. In addition, the figures for the IC90 (in the data set on Trypanosoma cruzi [4]; in [5]) were 50.5 µM and 44.8 µM, respectively.
The matching figures for `C[C@@H]1[C@H](O)[C@@H](C)/C=C/C=C/C=C/C=C/C=C/C=C/C=C/[C@H](O[C@@H]2O[C@H](C)[C@@H](O)[C@H](N)[C@@H]2O)C[C@@H]2O[C@](O)(C[C@@H](O)C[C@@H](O)[C@H](O)CC[C@@H](O)C[C@@H](O)CC(=O)O[C@H]1C)C[C@H](O)[C@H]2C(=O)O` [AMPHOTERICIN B]: 6.5 µM, 2.8 µM, 2.8 µM, 19.6 µM and 11.9 µM.
The matching figures for `COc1ccc2[nH]c([S+]([O-])Cc3ncc(C)c(OC)c3C)nc2c1` (centres undefined) [OMEPRAZOLE]: 178 µM, 177 µM, 340 µM, 526 µM and 509 µM.
Regarding `C/C=C(/C)C(=O)O[C@H]1C(C)=C2[C@H]([C@@H]1OC(=O)CCCCCCC)[C@@](C)(OC(C)=O)C[C@H](OC(=O)CCC)[C@@]1(O)[C@H]2OC(=O)[C@@]1(C)O` [THAPSIGARGIN], the IC50 in the data set on Trypanosoma cruzi [4] amounted to 33.9 µM; in data set [5], 30.1 µM; in the data set on Leishmania donovani [6], 28.1 µM. For the same compound, the values for the IC90 (in the data set on Trypanosoma cruzi [4]; in data set [5]) were 78.1 µM and 71.9 µM, respectively. In the data set with Trypanosoma cruzi [7], the Activity was found to be 25.8%.
For `C[C@@H]1O[C@@H](O[C@H]2C[C@@H](O)[C@]3(CO)[C@H]4[C@H](O)C[C@]5(C)[C@@H](C6=CC(=O)OC6)CC[C@]5(O)[C@@H]4CC[C@]3(O)C2)[C@H](O)[C@H](O)[C@H]1O` [OUABAIN], the half-maximal inhibitory concentration (IC50) (in the data set on Trypanosoma cruzi [4]; in data set [5]; with Leishmania donovani [6]) was > 450 µM throughout. The values for the IC90 (in the data set on Trypanosoma cruzi [4]; in [5]) were 953 µM and 1180 µM, respectively.
